Laboratory results: ChEMBL document CHEMBL1122425, “Synthesis and some pharmacological properties of [4-threonine,7-sarcosine]oxytocin, a peptide with high oxytocic potency, and of [4-threonine,7-N-methylalanine]oxytocin” (1983)

Columns and labels:
[1] = organism: Rattus norvegicus; assay: Evaluation of milk ejecting activity; type: functional
[2] = system: Rattus norvegicus; assay: Evaluation of antidiuretic activity against ethanol-anesthetized rats; type: functional, Urine
In short: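 Rats water-loaded before assay, under ethanol anesthesia.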

[3] = organism: Rattus norvegicus; assay: In vitro for uterotonic activity in the absence of Mg2+ ion by Munsick method; type: functional
[4] = Ratio of Oxytocin to Pressor activity; type: functional
[5] = organism: Rattus norvegicus; assay: In vitro for uterotonic activity in the presence of Mg2+ ion by Munsick method; type: functional
In short: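 Isolated uterus bath contains 0.5 mM Mg2+.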

[6] = Ratio of Oxytocin to Antidiuretic activity; type: functional, Urine
[7] = organism: Rattus norvegicus; assay: Evaluation of vasopressor activity; type: functional

For `CC[C@H](C)[C@@H]1NC(=O)[C@H](Cc2ccc(O)cc2)NC(=O)[C@@H](N)CSSC[C@@H](C(=O)N2CCC[C@H]2C(=O)N[C@@H](CC(C)C)C(=O)NCC(N)=O)NC(=O)[C@H](CC(N)=O)NC(=O)[C@H](CCC(N)=O)NC1=O` [OXYTOCIN], which Activity [1] is on record?
The Activity was 474 U mg-1.

And the Activity [2]?
The Activity was 4 U mg-1.

What about the Activity [3] of the same molecule?
The Activity was 520 U mg-1.

What about the Ratio [4] of the same molecule?
The Ratio was 120.

And the Activity [5]?
The Activity was 486 U mg-1.

With `CC[C@H](C)[C@@H]1NC(=O)[C@@H](Cc2ccc(O)cc2)NC(=O)[C@H](N)CSSC[C@@H](C(=O)N2CCC[C@@H]2C(=O)N[C@@H](CC(C)C)C(=O)NCC(N)=O)NC(=O)[C@H](CC(N)=O)NC(=O)[C@@H]([C@H](C)O)NC1=O` as the molecule, how does the Ratio [4] read?
The Ratio was 2150.

With `CC[C@H](C)[C@@H]1NC(=O)[C@@H](Cc2ccc(O)cc2)NC(=O)[C@H](N)CSSC[C@@H](C(=O)N(C)CC(=O)N[C@@H](CC(C)C)C(=O)NCC(N)=O)NC(=O)[C@H](CC(N)=O)NC(=O)[C@@H](CCC(N)=O)NC1=O` as the molecule, how does the Ratio [4] read?
The Ratio was > 1310.

With `CC[C@H](C)[C@@H]1NC(=O)[C@H](Cc2ccc(O)cc2)NC(=O)[C@@H](N)CSSC[C@@H](C(=O)N(C)[C@@H](C)C(=O)N[C@@H](CC(C)C)C(=O)NCC(N)=O)NC(=O)[C@H](CC(N)=O)NC(=O)[C@H](CCC(N)=O)NC1=O` as the molecule, how does the Activity [1] read?
Its Activity is 402 U mg-1.

And the Ratio [6]?
The Ratio was 516.

What about the Activity [2] of the same molecule?
The Activity was 0.12 U mg-1.

What about the Activity [3] of the same molecule?
Its Activity is 62 U mg-1.

And the Activity [5]?
The Activity was 184 U mg-1.

And the Activity [7]?
The Activity was <0.35 U mg-1.

For `CC[C@H](C)[C@@H]1NC(=O)[C@@H](Cc2ccc(O)cc2)NC(=O)[C@H](N)CSSC[C@@H](C(=O)N(C)[C@H](C)C(=O)N[C@@H](CC(C)C)C(=O)NCC(N)=O)NC(=O)[C@H](CC(N)=O)NC(=O)[C@@H]([C@H](C)O)NC1=O`, which Ratio [4] is on record?
Its Ratio is > 192.

Which Ratio [4] does the source give for `CC[C@H](C)[C@@H]1NC(=O)[C@@H](Cc2ccc(O)cc2)NC(=O)[C@H](N)CSSC[C@@H](C(=O)N(C)CC(=O)N[C@@H](CC(C)C)C(=O)NCC(N)=O)NC(=O)[C@H](CC(N)=O)NC(=O)[C@@H]([C@H](C)O)NC1=O` here?
Its Ratio is > 2350.

Which Activity [1] does the source give for `CC[C@H](C)[C@@H]1NC(=O)[C@H](Cc2ccc(O)cc2)NC(=O)[C@@H](N)CSSC[C@@H](C(=O)N(C)[C@@H](C)C(=O)N[C@@H](CC(C)C)C(=O)NCC(N)=O)NC(=O)[C@H](CC(N)=O)NC(=O)[C@H]([C@@H](C)O)NC1=O` here?
The Activity was 243 U mg-1.

And the Ratio [6]?
The Ratio was 2450.

And the Activity [2]?
Its Activity is 0.047 U mg-1.

What about the Activity [3] of the same molecule?
Its Activity is 115 U mg-1.

What about the Activity [5] of the same molecule?
Its Activity is 219 U mg-1.

And the Activity [7]?
Its Activity is <0.6 U mg-1.

With `CC[C@H](C)[C@@H]1NC(=O)[C@@H](Cc2ccc(O)cc2)NC(=O)[C@H](N)CSSC[C@@H](C(=O)N(C)[C@H](C)C(=O)N[C@@H](CC(C)C)C(=O)NCC(N)=O)NC(=O)[C@H](CC(N)=O)NC(=O)[C@@H](CCC(N)=O)NC1=O` as the molecule, how does the Ratio [4] read?
Its Ratio is > 177.

Which Activity [1] does the source give for `CC[C@H](C)[C@@H]1NC(=O)[C@H](Cc2ccc(O)cc2)NC(=O)[C@@H](N)CSSC[C@@H](C(=O)N2CCC[C@H]2C(=O)N[C@@H](CC(C)C)C(=O)NCC(N)=O)NC(=O)[C@H](CC(N)=O)NC(=O)[C@H]([C@@H](C)O)NC1=O` here?
The Activity was 543 U mg-1.

What about the Ratio [6] of the same molecule?
The Ratio was 510.

And the Activity [2]?
Its Activity is 1.8 U mg-1.

And the Activity [3]?
The Activity was 923 U mg-1.

And the Activity [5]?
The Activity was 719 U mg-1.

And the Activity [7]?
Its Activity is 0.43 U mg-1.

With `CC[C@H](C)[C@@H]1NC(=O)[C@H](Cc2ccc(O)cc2)NC(=O)[C@@H](N)CSSC[C@@H](C(=O)N(C)CC(=O)N[C@@H](CC(C)C)C(=O)NCC(N)=O)NC(=O)[C@H](CC(N)=O)NC(=O)[C@H](CCC(N)=O)NC1=O` as the molecule, how does the Activity [1] read?
The Activity was 564 U mg-1.

What about the Ratio [6] of the same molecule?
The Ratio was 2550.

And the Activity [2]?
The Activity was 0.18 U mg-1.

What about the Activity [3] of the same molecule?
Its Activity is 459 U mg-1.

What about the Activity [5] of the same molecule?
Its Activity is 609 U mg-1.

And the Activity [7]?
Its Activity is <0.35 U mg-1.

With `CC[C@H](C)[C@@H]1NC(=O)[C@H](Cc2ccc(O)cc2)NC(=O)[C@@H](N)CSSC[C@@H](C(=O)N(C)CC(=O)N[C@@H](CC(C)C)C(=O)NCC(N)=O)NC(=O)[C@H](CC(N)=O)NC(=O)[C@H]([C@@H](C)O)NC1=O` as the molecule, how does the Activity [1] read?
Its Activity is 731 U mg-1.

What about the Ratio [6] of the same molecule?
Its Ratio is 31700.

And the Activity [2]?
Its Activity is 0.037 U mg-1.

And the Activity [3]?
Its Activity is 1173 U mg-1.

And the Activity [5]?
Its Activity is 1561 U mg-1.

And the Activity [7]?
The Activity was <0.5 U mg-1.
